One assay has as its target T1, Six1-Eya2 interaction (Homo sapiens, UniProt O00167+Q15475).
T1 sequence (Q15475 1-284): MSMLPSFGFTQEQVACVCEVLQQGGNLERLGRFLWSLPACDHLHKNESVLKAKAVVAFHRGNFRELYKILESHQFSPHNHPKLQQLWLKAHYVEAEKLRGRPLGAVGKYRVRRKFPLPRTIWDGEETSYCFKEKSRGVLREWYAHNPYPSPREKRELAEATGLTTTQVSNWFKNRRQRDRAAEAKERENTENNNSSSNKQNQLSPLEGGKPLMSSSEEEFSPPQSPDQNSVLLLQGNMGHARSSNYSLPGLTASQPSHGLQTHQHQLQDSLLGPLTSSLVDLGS
T1 sequence (O00167 1-538): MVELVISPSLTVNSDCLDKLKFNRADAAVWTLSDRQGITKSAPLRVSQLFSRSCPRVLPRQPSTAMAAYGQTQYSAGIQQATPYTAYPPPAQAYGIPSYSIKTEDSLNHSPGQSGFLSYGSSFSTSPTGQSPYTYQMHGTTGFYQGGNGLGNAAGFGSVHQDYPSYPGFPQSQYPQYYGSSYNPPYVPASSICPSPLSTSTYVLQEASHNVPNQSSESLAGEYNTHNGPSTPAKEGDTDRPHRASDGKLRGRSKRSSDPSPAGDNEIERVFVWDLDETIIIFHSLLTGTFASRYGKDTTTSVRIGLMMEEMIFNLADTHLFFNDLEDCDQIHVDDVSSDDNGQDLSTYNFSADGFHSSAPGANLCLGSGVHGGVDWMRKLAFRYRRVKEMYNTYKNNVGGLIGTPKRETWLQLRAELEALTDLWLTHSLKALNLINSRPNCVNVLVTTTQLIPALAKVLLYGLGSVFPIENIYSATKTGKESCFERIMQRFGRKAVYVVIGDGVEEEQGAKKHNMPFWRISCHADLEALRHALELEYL
As to the kind of experiment: Counterscreen AlphaScreen assay, Six1-Eya2. The format is binding. As to conditions: 20 nM to 50 μM. Put shortly: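 Counterscreen AlphaScreen with 200 nM 6xHis-Eya2 and GST-Six1 in 50 mM Tris pH 8.0, 250 mM NaCl, 0.05% BSA, 0.02% Tween-20. Test compound was added at 20 nM to 50 μM. Glutathione donor and Ni-chelate acceptor beads were added from a 25 ng/μL (each) bead solution. Incubated 2 h at 25 °C, then read in AlphaScreen mode.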
(In general: The purpose of a counterscreen is to sort out artefacts and off-target activity.)

Assay [1] deals with CtBP1-E1A peptide interaction (Homo sapiens, UniProt Q13363). As to the kind of experiment: Fluorescence polarization assay with FITC-labeled E1A 14-mer peptide. The format is binding. As to conditions: for disruption of the CtBP1-peptide interaction (in words): up to 100 μM.
Assay [2] addresses T2, CtBP1-E1A interaction (Homo sapiens, UniProt Q13363). As to the kind of experiment: CtBP1-E1A AlphaScreen assay. The format is binding. As to conditions: for disruption of the CtBP1-E1A interaction (in words): up to 100 μM.
Assay [3] concerns MEF3 promoter (SIX1 transcriptional complex). Description: MEF3 promoter luciferase reporter assay in H1299 cells. The format is cell-based. As to conditions: 18 hrs, normalized to Renilla. In outline:
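H1299 cells were seeded at 2000 cells/well and adhered overnight. FuGENE 6 transfection used 60 ng/well pGL3-MEF3 promoter, 40 ng/well Six1, 30 ng/well Eya2 and 14 ng/well Renilla luciferase. After 10 h, cells were treated with varying test compound concentrations for 18 h. Dual-luciferase read-out after passive lysis, with Firefly normalised to Renilla.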
A general note: In a reporter assay the amount or activity of a reporter protein is the signal.

The subject of assay [4] is CtBP1-mediated repression of the E-cadherin promoter. Description: E-cadherin promoter luciferase reporter assay in H1299 cells. The format is cell-based. The settings on record: 18 hrs, normalized to Renilla. Put shortly: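 H1299 cells were seeded at 2000 cells/well and adhered overnight. FuGENE 6 transfection used 30 ng/well pGL3-E-cadherin promoter plus 10 ng/well Renilla luciferase. After 10 h, cells were treated with varying test compound concentrations for a further 18 h. Passive lysis, then dual-luciferase measurement with Firefly normalised to Renilla.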

The next assay concerns NCI 60 tumor-cell panel. The settings on record: ref http://dtp.nci.nih.gov/; cited from earlier work.
Another assay deals with CtBP1 (Homo sapiens, UniProt Q13363). Description: CtBP1 enzymatic assay. Type of assay: biochemical. The settings on record: NADH oxidation, 340 nm. Put shortly: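 E. coli-expressed His-CtBP1 (2 μM) in PBS with NADH. Test compound was added at increasing concentrations in 100 μL reactions after a 2 min incubation at 30 °C. Substrate reduction followed as NADH disappearance at 340 nm by spectrophotometer. Activity expressed as nmol NADH/min/mg protein.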

A further assay concerns lactate dehydrogenase. Description: Lactate dehydrogenase enzymatic assay. The format is biochemical. In outline:
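Lactate dehydrogenase at 5 nM in PBS with 100 μM NADH. Incubated with 5 μM pyruvate or varying test compound concentrations for 1 min at 30 °C. NADH consumption monitored spectrophotometrically at 340 nm; activity as nmol/min/mg protein.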

For assay [5], the target named is T2, CtBP1-E1A interaction. As to the kind of experiment: Competitive ELISA. The settings on record: read-out: IC50, disruption of the CtBP1-E1A interaction. The format is binding. Put shortly: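 Plates coated with His-tagged CtBP1 (E. coli-expressed, Ni-affinity then size-exclusion purified) in 50 mM Tris pH 8.0, 250 mM NaCl, 1 h at 25 °C. Blocked 1 h with 1% BSA/0.05% Tween-20 in 50 mM Tris pH 8.0, 250 mM NaCl, 1 mM TCEP. GST-Ad5 E1A was added with increasing test compound concentrations in triplicate for 1 h at 25 °C. Detection used rabbit anti-GST (1:1500), then goat anti-rabbit (1:2500), 1 h each, and ABTS absorbance.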

We go through 9 compounds from publication PMC4486263 (Journal of biomolecular screening, 2014).

“Also recorded” adds a separate entry of the source.

Turning to `O.c1cnc2c(c1)ccc1cccnc12` [10-phenanthroline monohydrate], the “inhibition of the Six1-Eya2 interaction” value at Six1-Eya2 interaction was “efficiently inhibited”.

Consider `CCCn1c(=O)c2[nH]c(C3CCCC3)nc2n(CCCOC(=O)c2ccc(S(=O)(=O)F)cc2)c1=O` [FSCPX], for which the “disruption of the CtBP1-peptide interaction (in words)” value in assay [1] is “inactive; also recorded: unable to disrupt”. In addition, the “inhibition of the Six1-Eya2 interaction” value against Six1-Eya2 interaction is “did not inhibit”.

For `O=C1c2ccccc2C(=O)c2c(NCCc3ccc(O)cc3)ccc(NCCc3ccc(O)cc3)c21` [JFD00244], the “inhibition of the Six1-Eya2 interaction” value against Six1-Eya2 interaction was “efficiently inhibited”.

In the case of `CSCCC(=O)C(=O)O` [MTOB, 4-methylthio-2-oxobutanoic acid], the “disruption of the CtBP1-peptide interaction (in words)” value in assay [1] is reported as “ineffective at disrupting the interaction; also recorded: unable to inhibit”. The “disruption of the CtBP1-E1A interaction (in words)” value at CtBP1-E1A interaction [2] is listed as “ineffective at disrupting the interaction; also recorded: unable to inhibit; also recorded: unable to affect the protein interaction”.

As usually defined, the IC50 is the concentration that gives 50% inhibition. Take `O=C1C(SCCO)=C(SCCO)C(=O)c2ccccc21` [NSC95397]: in assay [3], the “luciferase activity, MEF3 promoter” value is on record as “unaltered; also recorded: has no effect”. Moreover, the “luciferase activity, E-cadherin promoter” value in [4] is “able to disrupt CtBP-mediated transcriptional repression; also recorded: increased with increasing concentrations; also recorded: can reverse CtBP-mediated transcriptional repression”. Further, the “average GI50s over all cell lines” value in the assay on NCI 60 tumor-cell panel was 1040 nM. In addition, the IC50 in [1] (read-out: IC50, CtBP1-E1A peptide interaction, 3 μM CtBP1, 5 nM FITC-E1A peptide) is 610 ± 120 nM; at CtBP1-E1A interaction [2] (read-out: IC50, inhibition of the CtBP1-E1A interaction), 2900 nM; on CtBP1-E1A interaction [5] it was 10000 ± 1300 nM. For the same compound, the “disruption of the CtBP1-peptide interaction (in words)” value in [1] is listed as “able to disrupt the interaction; also recorded: efficiently inhibits”. Besides, the “maximal activity as CtBP1 substrate” value at CtBP1 is given as 28.5 ± 4.9 nmol/min/mg protein. At CtBP1-E1A interaction [2], the “disruption of the CtBP1-E1A interaction (in words)” value is “able to disrupt the interaction; also recorded: efficiently inhibits”. Also, the “inhibition of LDH (pyruvate reduction)” value with lactate dehydrogenase (5 μM pyruvate, up to 100 μM compound) is recorded as “did not significantly inhibit; also recorded: unable to detect any inhibition; also recorded: unable to inhibit”. In addition, in the assay on lactate dehydrogenase (increasing concentrations, no pyruvate), the “substrate of LDH (NADH consumption without pyruvate)” value is “nor did it exhibit significant consumption of NADH; also recorded: did not detect a significant loss in NADH levels”. For the same compound, at Six1-Eya2 interaction, the “inhibition of the Six1-Eya2 interaction” value is “did not inhibit; also recorded: does not inhibit; also recorded: did not detect a loss of AlphaScreen signal”.

For `O=C1O/C(=C/Br)CCC1c1cccc2ccccc12` (centres unmarked) [bromoenol lactone], on Six1-Eya2 interaction, the “inhibition of the Six1-Eya2 interaction” value was “efficiently inhibited”.

In the case of `CCCCc1ccc(C(=O)O)nc1` [fusaric acid], the “disruption of the CtBP1-peptide interaction (in words)” value in assay [1] is “inactive; also recorded: unable to disrupt”. Besides, the “inhibition of the Six1-Eya2 interaction” value against Six1-Eya2 interaction is given as “did not inhibit”.

As for `CC(=O)C(=O)O` [pyruvate], the “LDH activity with substrate” value with lactate dehydrogenase came to 9680 ± 558 nmol/min/mg protein.

With `Nc1c(S(=O)(=O)O)cc(Nc2ccc(Nc3nc(Cl)nc(Nc4cccc(S(=O)(=O)O)c4)n3)c(S(=O)(=O)O)c2)c2c1C(=O)c1ccccc1C2=O` [reactive blue 2], the “inhibition of the Six1-Eya2 interaction” value against Six1-Eya2 interaction is “efficiently inhibited”.
